Experimental data from ChEMBL document CHEMBL5303300, “EUbOPEN Chemogenomics Library - Multiplex” (2023).
Values joined by “and” are separate entries in the source; they are usually repeats but may differ in a detail not shown here. Identical values can stand only once.

Tested on: U2OS
Test: Multiplex assay against U2OS
Type: toxicity, cell-based
Conditions: human, number of replicates 2
Method in brief: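 Tubulin, mitochondrial-mass and membrane-permeability phenotypes are per cents of healthy-nucleus cells. Cells were gated by CellPathfinder machine learning into Hoechst high-intensity objects or normal cells, normal cells into healthy, pyknosed or fragmented nuclei, and pyknosed cells into mitotic or apoptotic. Before that, live cells stained at seeding with Hoechst33342, BioTracker Green Microtubule Cytoskeleton Dye, MitoTracker Red and Annexin V Alexa Fluor 680 were imaged on a CQ1 microscope at 37°C and 5% CO2 after compound addition.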

[1] = 12 h, 1 µM, compound concentration 1 uM
[2] = 12 h, 10 µM, compound concentration 10 uM
[3] = 24 h, 1 µM, compound concentration 1 uM
[4] = 24 h, 10 µM, compound concentration 10 uM
[5] = 48 h, 1 µM, compound concentration 1 uM
[6] = 48 h, 10 µM, compound concentration 10 uM

## COc1cccc(Cn2cc(C(=O)Nc3ccc(C)c(S(=O)(=O)N4CCOCC4)c3)c(-c3ccc(C)cc3)n2)c1
[1]
  Population Apoptotic (%): 33% and 76%
  Population Healthy Nuclei (%): 46% and 76%
  Population Hoechst High Intensity Objects (%): 0%
  Population Membrane Permeable-Phenotype (%): 7% and 0%
  Population Mitochondria Different-Phenotype (%): 0% and 4%
  Population Mitotic Cells (%): 66% and 23%
  Population Normal (%): 100%
  Population Pyknosed Nuclei (%): 21% and 13%
  Population Tubulin-Different-Phenotype (%): 38% and 54%
[2]
  Population Apoptotic (%): 71% and 52%
  Population Healthy Nuclei (%): 45% and 79%
  Population Hoechst High Intensity Objects (%): 0%
  Population Membrane Permeable-Phenotype (%): 47% and 38%
  Population Mitochondria Different-Phenotype (%): 11% and 9%
  Population Mitotic Cells (%): 28% and 47%
  Population Normal (%): 100%
  Population Pyknosed Nuclei (%): 37% and 17%
  Population Tubulin-Different-Phenotype (%): 88% and 90%
[3]
  Population Apoptotic (%): 37% and 76%
  Population Fragmented Nuclei (%): 24% and 8%
  Population Healthy Nuclei (%): 48% and 78%
  Population Hoechst High Intensity Objects (%): 0%
  Population Mitochondria Different-Phenotype (%): 14% and 5%
  Population Mitotic Cells (%): 62% and 23%
  Population Normal (%): 100% and 99%
  Population Pyknosed Nuclei (%): 27% and 13%
  Population Tubulin-Different-Phenotype (%): 64% and 65%
[4]
  Population Apoptotic (%): 60% and 72%
  Population Fragmented Nuclei (%): 15% and 6%
  Population Healthy Nuclei (%): 46% and 70%
  Population Hoechst High Intensity Objects (%): 0%
  Population Membrane Permeable-Phenotype (%): 44% and 47%
  Population Mitotic Cells (%): 40% and 27%
  Population Normal (%): 100%
  Population Pyknosed Nuclei (%): 38% and 23%
  Population Tubulin-Different-Phenotype (%): 94% and 90%
[5]
  Population Apoptotic (%): 45% and 67%
  Population Healthy Nuclei (%): 48% and 83%
  Population Hoechst High Intensity Objects (%): 0%
  Population Membrane Permeable-Phenotype (%): 10% and 3%
  Population Mitochondria Different-Phenotype (%): 10% and 4%
  Population Mitotic Cells (%): 54% and 32%
  Population Normal (%): 100%
  Population Pyknosed Nuclei (%): 26% and 12%
  Population Tubulin-Different-Phenotype (%): 65% and 80%
[6]
  Population Apoptotic (%): 73% and 70%
  Population Fragmented Nuclei (%): 7% and 21%
  Population Healthy Nuclei (%): 63% and 32%
  Population Hoechst High Intensity Objects (%): 0%
  Population Membrane Permeable-Phenotype (%): 56% and 33%
  Population Mitochondria Different-Phenotype (%): 21% and 16%
  Population Mitotic Cells (%): 26% and 29%
  Population Normal (%): 99% and 100%
  Population Pyknosed Nuclei (%): 28% and 45%
  Population Tubulin-Different-Phenotype (%): 85% and 100%

## Cn1cc(-n2cnc3c(NCc4nc5cc(Cl)c(Cl)cc5[nH]4)nc(N4CCOCC4)nc32)cn1
[1]
  Population Apoptotic (%): 41% and 88%
  Population Healthy Nuclei (%): 36% and 71%
  Population Hoechst High Intensity Objects (%): 0%
  Population Membrane Permeable-Phenotype (%): 5% and 7%
  Population Mitochondria Different-Phenotype (%): 0% and 8%
  Population Normal (%): 100%
  Population Pyknosed Nuclei (%): 36% and 24%
  Population Tubulin-Different-Phenotype (%): 58% and 50%
[2]
  Population Apoptotic (%): 62% and 75%
  Population Hoechst High Intensity Objects (%): 0%
  Population Membrane Permeable-Phenotype (%): 33% and 23%
  Population Mitochondria Different-Phenotype (%): 16% and 37%
  Population Mitotic Cells (%): 37% and 24%
  Population Normal (%): 100%
  Population Pyknosed Nuclei (%): 39% and 28%
  Population Tubulin-Different-Phenotype (%): 66% and 73%
[3]
  Population Apoptotic (%): 96% and 80%
  Population Fragmented Nuclei (%): 9% and 21%
  Population Healthy Nuclei (%): 11% and 13%
  Population Hoechst High Intensity Objects (%): 1% and 7%
  Population Membrane Permeable-Phenotype (%): 18% and 0%
  Population Normal (%): 98% and 92%
  Population Pyknosed Nuclei (%): 79% and 65%
  Population Tubulin-Different-Phenotype (%): 50% and 80%
[4]
  Population Apoptotic (%): 94% and 95%
  Population Hoechst High Intensity Objects (%): 1% and 0%
  Population Mitotic Cells (%): 5% and 4%
  Population Normal (%): 98% and 100%
  Population Pyknosed Nuclei (%): 64% and 61%
  Population Tubulin-Different-Phenotype (%): 89% and 33%
[5]
  Population Apoptotic (%): 100% and 86%
  Population Fragmented Nuclei (%): 10% and 16%
  Population Healthy Nuclei (%): 4% and 0%
  Population Hoechst High Intensity Objects (%): 2% and 7%
  Population Mitotic Cells (%): 0% and 13%
  Population Normal (%): 97% and 92%
  Population Pyknosed Nuclei (%): 85% and 83%
[6]
  Population Apoptotic (%): 94% and 92%
  Population Healthy Nuclei (%): 10% and 5%
  Population Hoechst High Intensity Objects (%): 0% and 1%
  Population Membrane Permeable-Phenotype (%): 100% and 57%
  Population Mitochondria Different-Phenotype (%): 100% and 57%
  Population Mitotic Cells (%): 5% and 7%
  Population Normal (%): 100% and 98%
  Population Pyknosed Nuclei (%): 44% and 85%
  Population Tubulin-Different-Phenotype (%): 100% and 85%

## Cc1cc(NC(=O)c2cccc(NC(=O)/C=C/CN(C)C)c2)ccc1Nc1nccc(-c2cccnc2)n1
[1]
  Population Apoptotic (%): 100% and 77%
  Population Healthy Nuclei (%): 55% and 82%
  Population Hoechst High Intensity Objects (%): 0%
  Population Membrane Permeable-Phenotype (%): 0%
  Population Mitochondria Different-Phenotype (%): 4% and 0%
  Population Mitotic Cells (%): 0% and 22%
  Population Normal (%): 100%
  Population Pyknosed Nuclei (%): 4% and 12%
  Population Tubulin-Different-Phenotype (%): 70% and 87%
[2]
  Population Apoptotic (%): 75%
  Population Fragmented Nuclei (%): 9% and 3%
  Population Healthy Nuclei (%): 61% and 65%
  Population Hoechst High Intensity Objects (%): 0%
  Population Membrane Permeable-Phenotype (%): 15% and 21%
  Population Mitochondria Different-Phenotype (%): 23% and 18%
  Population Mitotic Cells (%): 25% and 24%
  Population Normal (%): 100%
  Population Pyknosed Nuclei (%): 28% and 31%
  Population Tubulin-Different-Phenotype (%): 76% and 43%
[3]
  Population Apoptotic (%): 33% and 86%
  Population Healthy Nuclei (%): 60% and 83%
  Population Hoechst High Intensity Objects (%): 0%
  Population Membrane Permeable-Phenotype (%): 3% and 1%
  Population Mitochondria Different-Phenotype (%): 3% and 0%
  Population Normal (%): 100%
  Population Pyknosed Nuclei (%): 6% and 9%
  Population Tubulin-Different-Phenotype (%): 66% and 90%
[4]
  Population Apoptotic (%): 92% and 85%
  Population Fragmented Nuclei (%): 15% and 10%
  Population Healthy Nuclei (%): 26% and 35%
  Population Hoechst High Intensity Objects (%): 4% and 1%
  Population Membrane Permeable-Phenotype (%): 41% and 23%
  Population Mitochondria Different-Phenotype (%): 41% and 38%
  Population Mitotic Cells (%): 7% and 14%
  Population Normal (%): 95% and 98%
  Population Pyknosed Nuclei (%): 58% and 53%
  Population Tubulin-Different-Phenotype (%): 91% and 61%
[5]
  Population Apoptotic (%): 37% and 75%
  Population Fragmented Nuclei (%): 18% and 6%
  Population Healthy Nuclei (%): 69% and 86%
  Population Hoechst High Intensity Objects (%): 0%
  Population Membrane Permeable-Phenotype (%): 4% and 1%
  Population Mitochondria Different-Phenotype (%): 2% and 1%
  Population Mitotic Cells (%): 62% and 24%
  Population Normal (%): 100%
  Population Pyknosed Nuclei (%): 12% and 7%
  Population Tubulin-Different-Phenotype (%): 68% and 91%
[6]
  Population Apoptotic (%): 96% and 95%
  Population Healthy Nuclei (%): 11% and 9%
  Population Hoechst High Intensity Objects (%): 10% and 2%
  Population Membrane Permeable-Phenotype (%): 100% and 92%
  Population Mitochondria Different-Phenotype (%): 100% and 53%
  Population Mitotic Cells (%): 3% and 4%
  Population Normal (%): 89% and 97%
  Population Pyknosed Nuclei (%): 67% and 84%
  Population Tubulin-Different-Phenotype (%): 100% and 84%
